Laboratory results taken from ChEMBL document CHEMBL1143741, “Sirtuin 2 inhibitors rescue alpha-synuclein-mediated toxicity in models of Parkinson's disease” (Science, 2007).
Calls of active or inactive are those of the source. The calls are words filed in the database; no cut-off is given here.

Experiments:
[1] = target: T1, NAD-dependent protein deacetylase sirtuin-3, mitochondrial (Homo sapiens, UniProt Q9NTG7); test: Inhibition of human recombinant SIRT3 using fluorescent peptide substrate by fluorescent assay
T1 sequence (Q9NTG7 whole entry): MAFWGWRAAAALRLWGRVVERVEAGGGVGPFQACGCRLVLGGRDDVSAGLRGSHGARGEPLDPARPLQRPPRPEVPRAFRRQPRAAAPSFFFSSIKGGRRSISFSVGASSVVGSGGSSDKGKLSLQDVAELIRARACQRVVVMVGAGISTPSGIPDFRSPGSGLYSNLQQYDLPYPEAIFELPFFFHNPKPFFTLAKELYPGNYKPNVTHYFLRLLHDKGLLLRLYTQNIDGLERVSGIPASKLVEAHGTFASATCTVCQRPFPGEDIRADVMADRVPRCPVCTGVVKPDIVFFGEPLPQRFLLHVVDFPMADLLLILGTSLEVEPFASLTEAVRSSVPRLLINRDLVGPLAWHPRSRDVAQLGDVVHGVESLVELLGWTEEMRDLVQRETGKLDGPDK

[2] = target: T2, NAD-dependent protein deacetylase sirtuin-2 (Homo sapiens, UniProt Q8IXJ6); test: Inhibition of human recombinant SIRT2 using fluorescent peptide substrate by fluorescent assay
T2 sequence (Q8IXJ6 whole entry): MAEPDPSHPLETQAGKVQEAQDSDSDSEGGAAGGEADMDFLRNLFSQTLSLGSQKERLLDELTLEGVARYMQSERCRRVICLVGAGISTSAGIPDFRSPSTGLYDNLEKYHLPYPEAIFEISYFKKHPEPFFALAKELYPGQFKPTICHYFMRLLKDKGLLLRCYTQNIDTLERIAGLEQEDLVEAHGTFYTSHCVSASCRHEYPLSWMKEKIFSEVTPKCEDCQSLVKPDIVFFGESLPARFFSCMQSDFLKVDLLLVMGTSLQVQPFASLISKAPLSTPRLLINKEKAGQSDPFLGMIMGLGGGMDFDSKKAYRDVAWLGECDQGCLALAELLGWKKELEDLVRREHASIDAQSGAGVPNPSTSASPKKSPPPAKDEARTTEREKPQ
Method in brief: (§1)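 Recombinant human SIRT1 or SIRT2 tested in an in vitro fluorometric deacetylation assay. Dose-response inhibition profiles were run, and IC50 was calculated from them.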

[3] = target: T3, NAD-dependent protein deacetylase sirtuin-1 (Homo sapiens, UniProt Q96EB6); test: Inhibition of human recombinant SIRT1 using fluorescent peptide substrate by fluorescent assay; method in brief: as §1
T3 sequence (Q96EB6 whole entry): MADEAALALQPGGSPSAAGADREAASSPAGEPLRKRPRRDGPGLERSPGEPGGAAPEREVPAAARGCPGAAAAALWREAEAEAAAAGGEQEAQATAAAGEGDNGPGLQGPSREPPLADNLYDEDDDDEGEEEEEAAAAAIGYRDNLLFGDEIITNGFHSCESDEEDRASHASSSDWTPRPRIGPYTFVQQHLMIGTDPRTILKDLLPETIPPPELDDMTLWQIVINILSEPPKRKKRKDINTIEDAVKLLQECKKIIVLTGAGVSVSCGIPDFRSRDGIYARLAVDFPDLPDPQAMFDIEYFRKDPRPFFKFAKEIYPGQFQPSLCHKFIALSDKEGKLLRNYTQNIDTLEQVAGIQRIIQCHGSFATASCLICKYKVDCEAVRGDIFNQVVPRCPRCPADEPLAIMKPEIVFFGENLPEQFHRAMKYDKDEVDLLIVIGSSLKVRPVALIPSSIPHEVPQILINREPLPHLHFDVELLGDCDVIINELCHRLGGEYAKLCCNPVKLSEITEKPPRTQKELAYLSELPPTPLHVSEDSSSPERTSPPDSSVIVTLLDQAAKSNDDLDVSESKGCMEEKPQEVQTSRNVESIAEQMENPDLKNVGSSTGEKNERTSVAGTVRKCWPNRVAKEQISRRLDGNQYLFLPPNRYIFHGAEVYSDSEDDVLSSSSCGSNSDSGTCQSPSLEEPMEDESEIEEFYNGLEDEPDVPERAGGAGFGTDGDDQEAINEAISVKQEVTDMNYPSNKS

[4] = system: Midbrain; test: Protection of dopaminergic cell death in rat embryo midbrain transduced with lentivirus encoding alphaSyn-A53T mutant assessed as tyrosine hydroxylase positive cells; format: functional, tissue-based
Method in brief: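 Primary midbrain cultures transduced with α-SynA53T lentivirus (multiplicity of infection = 5) in the presence of vehicle (DMSO) or increasing compound concentrations. Untransduced DMSO-treated (0.2%, v/v) cells served as control. Stained for MAP2 and TH; viability = percentage of MAP2-positive cells also TH-positive. Means ± SEM, N > 3; one-way ANOVA with Dunnett's post hoc test versus α-SynA53T alone.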

[5] = system: Drosophila; test: Protective effect against alphaSyn mediated toxicity in wild-type transgenic Drosophila expressing elav-GAL4; UAS-synWT assessed as rescue of dorsomedial neurons after drug administration for the first 20 days of adult life; format: functional, organism-based
Method in brief: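 Transgenic α-Syn flies were fed compound at 250, 500 or 1000 μM, or DMSO, for the first 20 days of adult life. TH-positive dopamine neurons in the dorsomedial cluster were then assessed in 20-day-old flies. Significance was set at P < 0.01.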

Row | SMILES | IC50 [1] [µM] | IC50 [2] [µM] | IC50 [3] [µM] | Activity [4] | Activity [5]
1 | N#C/C(=C\c1ccc(-c2cccc(C(F)(F)F)c2)o1)C(=O)Nc1cccc2cccnc12 | > 50 | > 50 | > 50 |  | 
2 | N#C/C(=C\c1ccc(-c2cccc(Cl)c2Cl)o1)C(=O)Nc1cccc2ncccc12 | > 50 | > 10 | > 50 |  | 
3 | N#C/C(=C\c1ccc(-c2ccccc2Cl)o1)C(=O)Nc1cccc2ncccc12 | > 50 | 5.5 |  |  | 
4 | O=C(c1ccc(Cl)cc1)N1CCN(c2ccc([N+](=O)[O-])c3ncccc23)CC1 | > 50 | 35 | > 50 | Active | 
5 | N#C/C(=C\c1ccc(-c2cc(Cl)ccc2Cl)o1)C(=O)Nc1cccc2cccnc12 | > 5 | > 50 |  |  | 
6 | N#C/C(=C\c1ccc(-c2cccc(Cl)c2Cl)o1)C(=O)Nc1cccc2cccnc12 | > 50 | > 50 | > 50 |  | 
7 | N#C/C(=C\c1ccc(-c2ccccc2Cl)o1)C(=O)Nc1cccc2cccnc12 | > 50 | > 50 |  |  | 
8 | N#C/C(=C\c1ccc(-c2cccc(C(F)(F)F)c2)o1)C(=O)Nc1cccc2ncccc12 | > 50 | 6 | > 50 |  | 
9 | N#C/C(=C\c1ccc(-c2cc(Cl)ccc2Cl)o1)C(=O)Nc1cccc2ncccc12 |  |  | > 50 | Active | Dose-dependent effect
